Here are results for three molecules from ChEMBL document CHEMBL3779809, “Bioactive Enmein-Type ent-Kaurane Diterpenoids from Isodon phyllostachys” (J Nat Prod, 2016).

Structures are written as SMILES. Activity calls are given as the source filed them. The calls are words filed in the database; no cut-off is given here.

The test system of one assay is SW480. Briefly: Cytotoxicity against human SW480 cells assessed growth inhibition at 40 uM after 48 hrs by MTS assay relative to control. The format is functional.
Conditions: not given
An outline of the steps: (§1)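 Cultured in RPMI-1640 or DMEM with 10% FBS at 37 °C under 5% CO2. Cells seeded, given 12 h at 37 °C, then treated with compound at 40 μM for 48 h. Growth inhibition measured by MTS assay (formazan colorimetry).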
A general note: Formazan colour is commonly taken as a measure of viable cells.
On to `C=C1[C@H]2CC[C@H]3C45C(O)O[C@@H](OC)[C@@H]4C(C)(C)CC[C@@H]5OC(=O)[C@]3(C2)[C@@H]1O` (stereo not given in full), for which the “growth inhibition (GI)” value was “inactive”.
For `C=C1C(=O)[C@]23C[C@@H]1C[C@@H](O)[C@H]2C12C(O)O[C@@H]4OC(O)[C@](C)(CC[C@@H]1OC3=O)[C@@H]42` (stereo not given in full), the “growth inhibition (GI)” value is “inactive”.
For the molecule `C=C1C(=O)[C@]23C[C@@H]1C[C@@H](O)[C@H]2C12CO[C@@H](O)[C@@H]1C(C)(C)[C@@H](O)C[C@@H]2OC3=O` (stereo not given in full), the “growth inhibition (GI)” value was “inactive”.

In another assay the test system is SMMC-7721. Briefly: Cytotoxicity against human SMMC7721 cells assessed growth inhibition at 40 uM after 48 hrs by MTS assay relative to control. The format is functional.
Conditions: not given
The procedure, abridged:
as §1
As to `C=C1[C@H]2CC[C@H]3C45C(O)O[C@@H](OC)[C@@H]4C(C)(C)CC[C@@H]5OC(=O)[C@]3(C2)[C@@H]1O` (stereo not given in full), the “growth inhibition (GI)” value was “inactive”.
The same measure, in the same setting: next, `C=C1C(=O)[C@]23C[C@@H]1C[C@@H](O)[C@H]2C12C(O)O[C@@H]4OC(O)[C@](C)(CC[C@@H]1OC3=O)[C@@H]42` (stereo not given in full): “inactive”.
Still for that read-out and setting: next, `C=C1C(=O)[C@]23C[C@@H]1C[C@@H](O)[C@H]2C12CO[C@@H](O)[C@@H]1C(C)(C)[C@@H](O)C[C@@H]2OC3=O` (stereo not given in full): “inactive”.

In another assay the test system is SW480. Briefly: Cytotoxicity against human SW480 cells assessed as cell viability after 48 hrs by MTS assay. The format is functional, cell-based. Particulars: SW480, 48 h. The procedure, abridged: (§2)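 Cells grown in RPMI-1640 or DMEM with 10% FBS at 37 °C, 5% CO2. Seeded, incubated 12 h, then exposed to a range of concentrations in triplicate for 48 h. Viability read by MTS reduction to formazan. IC50 calculated by Reed and Muench method; cis-platin positive control.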
As usually defined, the IC50 is the concentration needed to halve the response being measured. With `C=C1[C@H]2CC[C@H]3C45C(O)O[C@@H](OC)[C@@H]4C(C)(C)CC[C@@H]5OC(=O)[C@]3(C2)[C@@H]1O` (stereo not given in full), the IC50 was greater than 40 µM.
Still for that read-out and setting: next, `C=C1C(=O)[C@]23C[C@@H]1C[C@@H](O)[C@H]2C12C(O)O[C@@H]4OC(O)[C@](C)(CC[C@@H]1OC3=O)[C@@H]42` (stereo not given in full): greater than 40 µM; `C=C1C(=O)[C@]23C[C@@H]1C[C@@H](O)[C@H]2C12CO[C@@H](O)[C@@H]1C(C)(C)[C@@H](O)C[C@@H]2OC3=O` (stereo not given in full): greater than 40 µM.

The test system of the next assay is HL-60. Briefly: Cytotoxicity against human HL60 cells assessed growth inhibition at 40 uM after 48 hrs by MTS assay relative to control.
Conditions: not given
The format is functional. The procedure, abridged:
as §1
Turning to `C=C1[C@H]2CC[C@H]3C45C(O)O[C@@H](OC)[C@@H]4C(C)(C)CC[C@@H]5OC(=O)[C@]3(C2)[C@@H]1O` (stereo not given in full), the “growth inhibition (GI)” value is “inactive”.
Same read-out and setting: next, `C=C1C(=O)[C@]23C[C@@H]1C[C@@H](O)[C@H]2C12C(O)O[C@@H]4OC(O)[C@](C)(CC[C@@H]1OC3=O)[C@@H]42` (stereo not given in full): “inactive”; `C=C1C(=O)[C@]23C[C@@H]1C[C@@H](O)[C@H]2C12CO[C@@H](O)[C@@H]1C(C)(C)[C@@H](O)C[C@@H]2OC3=O` (stereo not given in full): “inactive”.

Another assay relates to A549. Briefly: Cytotoxicity against human A549 cells assessed as cell viability after 48 hrs by MTS assay. The format is functional, cell-based. Particulars: A549, 48 h. The procedure, abridged: as §2
Regarding `C=C1[C@H]2CC[C@H]3C45C(O)O[C@@H](OC)[C@@H]4C(C)(C)CC[C@@H]5OC(=O)[C@]3(C2)[C@@H]1O` (stereo not given in full), the IC50 is greater than 40 µM.
In the case of `C=C1C(=O)[C@]23C[C@@H]1C[C@@H](O)[C@H]2C12C(O)O[C@@H]4OC(O)[C@](C)(CC[C@@H]1OC3=O)[C@@H]42` (stereo not given in full), the IC50 is greater than 40 µM.
On the same count and under the same terms, the same measure for `C=C1C(=O)[C@]23C[C@@H]1C[C@@H](O)[C@H]2C12CO[C@@H](O)[C@@H]1C(C)(C)[C@@H](O)C[C@@H]2OC3=O` (stereo not given in full): greater than 40 µM.

The test system of a further assay is A549. Briefly: Cytotoxicity against human A549 cells assessed growth inhibition at 40 uM after 48 hrs by MTS assay relative to control. The class given is functional.
Conditions: not given
The procedure, abridged: as §1
For the molecule `C=C1[C@H]2CC[C@H]3C45C(O)O[C@@H](OC)[C@@H]4C(C)(C)CC[C@@H]5OC(=O)[C@]3(C2)[C@@H]1O` (stereo not given in full), the “growth inhibition (GI)” value was “inactive”.
Same read-out and setting: next, `C=C1C(=O)[C@]23C[C@@H]1C[C@@H](O)[C@H]2C12C(O)O[C@@H]4OC(O)[C@](C)(CC[C@@H]1OC3=O)[C@@H]42` (stereo not given in full): “inactive”; `C=C1C(=O)[C@]23C[C@@H]1C[C@@H](O)[C@H]2C12CO[C@@H](O)[C@@H]1C(C)(C)[C@@H](O)C[C@@H]2OC3=O` (stereo not given in full): “inactive”.

Test system in a further assay: not listed separately
Briefly: Cytotoxicity against human SMMC7721 cells assessed as cell viability after 48 hrs by MTS assay. The class given is functional, cell-based. Particulars: SMMC-7721, 48 h. An outline of the steps:
as §2
As for `C=C1[C@H]2CC[C@H]3C45C(O)O[C@@H](OC)[C@@H]4C(C)(C)CC[C@@H]5OC(=O)[C@]3(C2)[C@@H]1O` (stereo not given in full), the IC50 was greater than 40 µM.
On the same count and under the same terms, the same measure for `C=C1C(=O)[C@]23C[C@@H]1C[C@@H](O)[C@H]2C12C(O)O[C@@H]4OC(O)[C@](C)(CC[C@@H]1OC3=O)[C@@H]42` (stereo not given in full): greater than 40 µM; for `C=C1C(=O)[C@]23C[C@@H]1C[C@@H](O)[C@H]2C12CO[C@@H](O)[C@@H]1C(C)(C)[C@@H](O)C[C@@H]2OC3=O` (stereo not given in full): greater than 40 µM.

A further assay deals with MCF7. Briefly: Cytotoxicity against human MCF7 cells assessed growth inhibition at 40 uM after 48 hrs by MTS assay relative to control. The class given is functional.
Conditions: not given
An outline of the steps: as §1
Consider `C=C1[C@H]2CC[C@H]3C45C(O)O[C@@H](OC)[C@@H]4C(C)(C)CC[C@@H]5OC(=O)[C@]3(C2)[C@@H]1O` (stereo not given in full), for which the “growth inhibition (GI)” value is “inactive”.
On the same count and under the same terms, the same measure for `C=C1C(=O)[C@]23C[C@@H]1C[C@@H](O)[C@H]2C12C(O)O[C@@H]4OC(O)[C@](C)(CC[C@@H]1OC3=O)[C@@H]42` (stereo not given in full): “inactive”; for `C=C1C(=O)[C@]23C[C@@H]1C[C@@H](O)[C@H]2C12CO[C@@H](O)[C@@H]1C(C)(C)[C@@H](O)C[C@@H]2OC3=O` (stereo not given in full): “inactive”.

The test system of another assay is MCF7. Briefly: Cytotoxicity against human MCF7 cells assessed as cell viability after 48 hrs by MTS assay. The class given is functional, cell-based. The conditions noted are these: MCF7, 48 h. The procedure, abridged: as §2
Consider `C=C1[C@H]2CC[C@H]3C45C(O)O[C@@H](OC)[C@@H]4C(C)(C)CC[C@@H]5OC(=O)[C@]3(C2)[C@@H]1O` (stereo not given in full), for which the IC50 was greater than 40 µM.
Same read-out and setting: next, `C=C1C(=O)[C@]23C[C@@H]1C[C@@H](O)[C@H]2C12C(O)O[C@@H]4OC(O)[C@](C)(CC[C@@H]1OC3=O)[C@@H]42` (stereo not given in full): greater than 40 µM.
As to `C=C1C(=O)[C@]23C[C@@H]1C[C@@H](O)[C@H]2C12CO[C@@H](O)[C@@H]1C(C)(C)[C@@H](O)C[C@@H]2OC3=O` (stereo not given in full), the IC50 was greater than 40 µM.

Test system in a further assay: not listed separately
Briefly: Cytotoxicity against human HL60 cells assessed as cell viability after 48 hrs by MTS assay. Particulars: HL-60, 48 h. The format is functional, cell-based. The procedure, abridged:
as §2
Take `C=C1[C@H]2CC[C@H]3C45C(O)O[C@@H](OC)[C@@H]4C(C)(C)CC[C@@H]5OC(=O)[C@]3(C2)[C@@H]1O` (stereo not given in full): the IC50 was greater than 40 µM.
In the case of `C=C1C(=O)[C@]23C[C@@H]1C[C@@H](O)[C@H]2C12C(O)O[C@@H]4OC(O)[C@](C)(CC[C@@H]1OC3=O)[C@@H]42` (stereo not given in full), the IC50 is greater than 40 µM.
For the molecule `C=C1C(=O)[C@]23C[C@@H]1C[C@@H](O)[C@H]2C12CO[C@@H](O)[C@@H]1C(C)(C)[C@@H](O)C[C@@H]2OC3=O` (stereo not given in full), the IC50 was greater than 40 µM.
